# Compound activity: PubChem, several laboratories
# In the library only some 4.3% were active in any assay of this set; here they are far more common.
# SMARCA2 activ: activators of SMARCA2 function | MG213 cells, MMTV-luciferase reporter, dexamethasone, overnight | activation, % at 9.1 µM | 370,000 tested, 1% active; in the data active = activation above about 7.8%;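 note: 0% = vehicle wells and 100% = reference activator wells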
# SR-BI uptake up: activators of SR-BI mediated HDL lipid uptake; CHO ldlA[mSR-BI] cells, DiI-HDL uptake fluorescence, 3 h; 100 = double the neutral-control signal; activation, % at 12.5 µM; 320,000 tested, 0.096% active;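 active = mean replicate activation of at least 60% and every replicate at or above 60%; inconclusive = mean or all-replicate condition met, but not both; inactive = mean below 60% and not all replicates reaching 60%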;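 note: 0% = median plate neutral-control signal and 100% = twice that signal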
#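 Material: SR-BI-overexpressing, LDLR-lacking CHO cells | Dosing: Single compound concentration, delivered by pin transfer | Probe or stimulus: Labelled HDL, 10 µg/mL | Signal: Bottom-read cell fluorescence after medium removal, ex 550/em 595 nm | Schedule: 3 h, 37 °C | Evaluation: HDL uptake via cellular fluorescence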
# SR-BI HDL uptake: mouse SR-BI HDL lipid transfer inhibition; Q61009; ldlA[mSR-BI] CHO cells, DiI-HDL uptake fluorescence, 3 h; inhibition, % at 12.5 µM; 320,000 tested, 0.96% active; AID 488896;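 active = mean replicate inhibition of at least 70% and a set share of replicates each scoring 70 or more; inconclusive = meets just one of the two criteria; inactive = fails both criteria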;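 note: 0% = median of neutral control wells and 100% = median of positive control wells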
# Lipid droplet: modulators of hepatic lipid droplet formation; AML12 mouse hepatocytes, oleate lipid droplets, BODIPY imaging; inhibition, % at 6.5 µM; 240,000 tested, 0.4% active; AID 1656;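 active = lipid droplet intensity inhibited by at least 50%, with more than 500 cells counted; inconclusive = wells with under 300 cells, treated as cytotoxic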
#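 material = mouse AML12 hepatocyte cell line, fixed after treatment | also added = 100 µM oleic acid challenge | doses = compound at 6.5 µM only | schedule = overnight exposure | technique = Image-based BODIPY and DAPI two-channel analysis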
# Yeast superoxide: lowers age-related superoxide in aged yeast cells; S. cerevisiae aged cells, superoxide DHE fluorescence; stronger effect = lower value; superoxide response (% of plate mean), % at 10 µM; 330,000 tested, 0.18% active;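 active = superoxide response under a set limit, about three screen SD below normal, cut at about 65% in these data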;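 note: yeast aged for seven days with compound at 30 °C before DHE staining; 100% = average MFI of all compound-treated wells on the plate with controls excluded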
# AHR activator: activates the human aryl hydrocarbon receptor; 320,000 tested, 2.5% active; AHR-responsive luciferase reporter cells, luminescence; activation, % at 5 µM; AID 2796; in the data active = activation above about 47%;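 note: 0% = vehicle wells and 100% = reference agonist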
# AHR act confirm: confirmation of human aryl hydrocarbon receptor activators. shares compounds with AHR activator. human cells, AHR-responsive luciferase reporter, luminescence. activation, % at 9 µM. 2,300 tested, 87% active. AID 2845; in the data active = activation above about 49%;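 note: HepG2 hepatoma cells carrying a DRE-driven firefly luciferase reporter; 0% = vehicle wells and 100% = reference agonist wells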
# PXR counter: counter-screen for AHR activators: human PXR activators; AID 434939; cell-based PXR reporter, luciferase luminescence; shares compounds with AHR activator; activation, % at 11.6 µM; 2,300 tested, 88% active; in the data active = activation above about 11%;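 note: human hepatoma DPX-2 cells expressing full-length human PXR; 0% = DMSO and 100% = reference agonist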
# Target sequence (O75469 whole entry, looked up): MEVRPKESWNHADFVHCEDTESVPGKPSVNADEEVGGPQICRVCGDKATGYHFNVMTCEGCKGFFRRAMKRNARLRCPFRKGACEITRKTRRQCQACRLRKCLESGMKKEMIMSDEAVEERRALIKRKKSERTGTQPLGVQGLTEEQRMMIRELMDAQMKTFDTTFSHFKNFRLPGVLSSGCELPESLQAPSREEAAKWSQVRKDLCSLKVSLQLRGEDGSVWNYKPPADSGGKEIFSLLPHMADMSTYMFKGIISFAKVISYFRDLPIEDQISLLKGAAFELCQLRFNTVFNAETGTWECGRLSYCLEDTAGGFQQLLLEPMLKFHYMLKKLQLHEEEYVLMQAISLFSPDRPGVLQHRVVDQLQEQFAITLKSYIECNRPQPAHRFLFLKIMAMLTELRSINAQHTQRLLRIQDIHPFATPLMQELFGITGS
# * marks the source's active call; other numbers are inactive results; ? = inconclusive; . = no result shown.
SMILES,SMARCA2 activ,SR-BI uptake up,SR-BI HDL uptake,Lipid droplet,Yeast superoxide,AHR activator,AHR act confirm,PXR counter
O=C(C(=O)N1CCC(CNC(=O)c2cccs2)CC1)c1cc2ccccc2o1,-6,.,.,.,.,.,.,.
COc1ccc(NC(=O)c2ccc3ccccc3c2OC)cc1,6,-5,5,.,105,-1,.,.
CC(C)c1ccc(NC(=O)c2cccnc2)cc1,4,25,-25,.,119,38,.,.
COCCCNC(=O)c1sc2ncnc(N3CCc4ccccc4C3)c2c1C,-4,-61,61,-119,106,100*,82*,20*
COC(=O)/C(=C(O)\C=C\c1ccccc1[N+](=O)[O-])c1nc2ccccc2[nH]1,-2,-89,89*,31,98,92*,113*,47*
O=C(N/N=C/c1cccc([N+](=O)[O-])c1)c1c[nH]c2ccccc12,2,-6,6,-8,80,97*,140*,19*
CCOC(=O)c1csc(NC(=O)C2CCCN(S(=O)(=O)c3ccccc3[N+](=O)[O-])C2)n1 (configuration not stated),-4,.,.,.,.,.,.,.
CCc1ccc2c(c1)C(c1ccc(N3CCOCC3)cc1)=NNC(c1ccncc1)=N2,-3,18,-18,0,106,3,.,.
N=C1S/C(=C\c2ccco2)C(=O)N1c1nccs1,-10,-57,57,-1,130,112*,111*,10*
O=C(Nc1ccc(OC(F)(F)F)cc1)c1ccc2nc[nH]c2c1,-1,20,-20,-21,105,96*,137*,12*
C=CCN1C(=O)[C@@H](CC(=O)NCc2cccc3ccccc23)[C@]2(C(=O)OCC)CCCCC/C=C/12,-1,.,.,.,.,.,.,.
CNC(=S)N/N=C/c1cn(CCOc2ccccc2OC)c2ccccc12,-4,-60,60,-1,93,80*,62*,110*
Nc1[nH]c(C(=O)c2ccc(Br)cc2)c(-c2ccc(Cl)cc2)c1C(=O)NCCc1c[nH]c2ccccc12,2,.,.,.,.,.,.,.
Cc1cc(Br)c(OCc2ccc(C(=O)N/N=C3\CC4CC=CC34)cc2)c(Br)c1 (configuration not stated),2,-84,84*,0,103,105*,79*,11*
O=C(Nc1ccc2c(c1)OCO2)c1ccc(S(=O)(=O)NCC2CCCO2)cc1 (configuration not stated),-1,-7,7,2,93,84*,14,21*
COc1ccc(C(=O)N/N=C/c2ccc3cccc(OCc4ccccc4)c3n2)cc1,-1,-62,62,.,98,81*,81*,22*
Cc1ccc(NC(=O)c2ccc(NCCCN3CCC(C)CC3)c([N+](=O)[O-])c2)cc1F,5,-13,13,-69,94,1,.,.
O=[N+]([O-])c1cccc2ccc(/C=C/c3ccc(C(F)(F)F)cc3)nc12,-1,-10,10,6,88,82*,96*,15*
COc1ccc(NC(=O)CO/N=C2\CCCc3nonc32)cc1,-1,4,-4,17,114,8,.,.
Cc1noc(C)c1COc1ccccc1C(=O)NNC(=O)c1ccccc1F,-1,12,-12,.,88,92*,117*,73*
O=C(Nc1ccccc1C(=O)N/N=C/c1ccncc1)c1ccccc1,4,15,-15,-20,113,101*,41,37*
O=C1c2ccccc2C(=O)N1CCc1ccccn1,-3,13,-13,14,88,99*,100*,10*
O=C(Cc1ccccc1[N+](=O)[O-])NNC(=O)Nc1ccc2c(c1)OCO2,-2,.,-44,-1,102,21,.,.
COCCCN1CC(=O)N2C(c3ccccc3)c3[nH]c4ccccc4c3C[C@H]2C1=O (some centres not stated),-4,-21,21,.,88,10,.,.
COC(=O)[C@]12C[C@H](CC(=O)NCc3ccc(OC)c(OC)c3)C(=O)N(CCC3=CCCCC3)C1=C[C@H](C(C)C)O[C@@H]2C1CC1,-4,.,.,.,.,.,.,.
SMILES,SMARCA2 activ,SR-BI uptake up,SR-BI HDL uptake,Lipid droplet,Yeast superoxide,AHR activator,AHR act confirm,PXR counter
O=C(N/N=C/c1cccnc1)c1ccc2ccccc2c1O,2,.,-34,-6,135,.,.,.
O=C1NC(c2cccs2)Nc2sc3c(c21)CCCC3 (configuration not stated),4,-24,24,0,91,93*,128*,37*
C/C=C/c1ccc([C@H]2[C@@H](CN(CC(C)C)S(=O)(=O)c3ccccc3[N+](=O)[O-])N(C(=O)Nc3cccc(OC)c3)[C@H]2CO)cc1,0,.,.,.,.,.,.,.
O=C(Nc1cccnc1)c1ccc(Cl)c(Cl)c1,1,23,-23,0,101,20,.,.
CC(=O)c1c(C)nc2ccc([N+](=O)[O-])cc2c1-c1ccccc1,-1,8,-8,-1,104,-3,.,.
CCOc1ccc(NC(=O)CSc2ccc(-c3ccccn3)nn2)cc1,-2,-43,43,-22,102,1,.,.
O=[N+]([O-])c1ccc(N2CCN(C(=S)Nc3ccccc3)CC2)cc1,1,15,-15,18,99,-9,.,.
CN(Cc1ccccc1)C(=O)OCc1cn(Cc2ccccc2)nn1,-2,.,.,.,.,.,.,.
Cc1nc(C(=O)Nc2ccccc2)sc1C(=O)Nc1ccccc1,2,-71,?,-4,113,2,.,.
C[C@@H]1COc2cc(N3CCSCC3)ccc2S(=O)(=O)N1C,-3,.,.,.,.,.,.,.
CCN1CC(CN(C)Cc2nc(-c3ccc(C(F)(F)F)cc3)oc2C)CC1=O (configuration not stated),-3,-23,23,-2,104,116*,99*,64*
Cc1cc(C)n2nc(-c3sccc3-n3cccc3)cc2n1,0,-6,6,.,104,93*,55*,61*
c1ccc(-c2ccc(-c3csnn3)cc2)cc1,5,-23,23,.,99,86*,96*,17*
O=c1sc2ccccc2n1CCOc1ccccc1,1,32,-32,.,91,109*,123*,30*
O=C(Nc1ccc(F)c(Cl)c1)c1cncs1,0,19,-19,-14,102,101*,95*,26*
O=C(Nc1nc2ncccn2c1-c1ccc(F)cc1)c1ccc(F)cc1,-1,.,.,.,.,.,.,.
CCCN(CCC)CCNC(=O)c1cc2c(=O)n(C)c3ccccc3c2n1C,0,-41,41,-12,110,98*,91*,42*
Cc1cc(C(=O)Nc2nc3ccc(Cl)cc3s2)nn1C,6,.,.,12,101,-3,.,.
Cc1ccc(Nc2nc(NCCO)nc3c2cnn3C)cc1Cl,-3,-21,21,8,97,81*,120*,16*
CCOc1ccc(/C=N/NC(=O)c2cc3c(OC)cc(OC)cc3[nH]2)cc1OC,8,-64,64,2,105,85*,86*,21*
CCOC(=O)[C@@]12CCC3=C1N(CCC3)C(=O)[C@H](CC(=O)NCC1CCCCC1)C2,1,.,.,.,.,.,.,.
